The record followed here is ChEMBL document CHEMBL4190397, “Design and Synthesis of Novel and Selective Glycine Transporter-1 (GlyT1) Inhibitors with Memory Enhancing Properties” (J Med Chem, 2018).

Data set [1] can be described thus: Permeability of the compound at pH 7.4 at 100 uM after 60 mins by PAMPA-BBB assay. (In general: PAMPA measures passive passage across an artificial lipid membrane.)
Data set [2] can be described thus: Apparent permeability from basolateral to apical side in MDCK-MDR1 cells monolayer at 5 uM after 60 mins by LC-MS/MS analysis. The conditions noted are these: dog.
A further data set has as its target Cytochrome P450 2C19 (Homo sapiens, UniProt P33261). Description: Inhibition of CYP2C19 in human liver microsomes using S-mephenytoin as substrate measured after 10 mins in presence of NADPH by LC-MS/MS analysis. (In general: Microsomes from liver hold many membrane-bound enzymes, among them those of drug oxidation.)
Data set [3] concerns the target T1, Sodium- and chloride-dependent glycine transporter 1 (Rattus norvegicus, UniProt P28572).
T1 sequence (P28572 whole entry): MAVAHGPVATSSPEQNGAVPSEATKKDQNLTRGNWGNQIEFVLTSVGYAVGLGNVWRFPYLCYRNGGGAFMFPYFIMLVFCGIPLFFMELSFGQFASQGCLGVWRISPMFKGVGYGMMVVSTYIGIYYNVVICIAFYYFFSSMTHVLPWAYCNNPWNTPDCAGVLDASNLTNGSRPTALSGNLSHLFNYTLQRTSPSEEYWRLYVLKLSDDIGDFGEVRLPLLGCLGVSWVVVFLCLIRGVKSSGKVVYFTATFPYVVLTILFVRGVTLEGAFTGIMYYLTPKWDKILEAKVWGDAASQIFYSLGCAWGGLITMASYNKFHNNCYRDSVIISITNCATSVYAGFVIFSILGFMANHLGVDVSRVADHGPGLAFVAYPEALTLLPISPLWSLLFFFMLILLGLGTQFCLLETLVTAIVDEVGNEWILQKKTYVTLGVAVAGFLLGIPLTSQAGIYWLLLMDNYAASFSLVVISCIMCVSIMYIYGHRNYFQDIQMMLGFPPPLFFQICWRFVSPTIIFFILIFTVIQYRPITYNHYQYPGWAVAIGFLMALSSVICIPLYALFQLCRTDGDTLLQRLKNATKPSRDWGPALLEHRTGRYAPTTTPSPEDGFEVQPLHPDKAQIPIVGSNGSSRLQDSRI
Description: Inhibition of GlyT1 in primary rat cortical neurons assessed as reduction in [14C]glycine uptake after 2 hrs by microbeta scintillation counting method.

The target of a further data set is Cytochrome P450 2C9 (Homo sapiens, UniProt P11712). The data set is described as follows: Inhibition of CYP2C9 in human liver microsomes using diclofenac as substrate measured after 10 mins in presence of NADPH by LC-MS/MS analysis.
Cytochrome P450 2C9, sequence (P11712 whole entry): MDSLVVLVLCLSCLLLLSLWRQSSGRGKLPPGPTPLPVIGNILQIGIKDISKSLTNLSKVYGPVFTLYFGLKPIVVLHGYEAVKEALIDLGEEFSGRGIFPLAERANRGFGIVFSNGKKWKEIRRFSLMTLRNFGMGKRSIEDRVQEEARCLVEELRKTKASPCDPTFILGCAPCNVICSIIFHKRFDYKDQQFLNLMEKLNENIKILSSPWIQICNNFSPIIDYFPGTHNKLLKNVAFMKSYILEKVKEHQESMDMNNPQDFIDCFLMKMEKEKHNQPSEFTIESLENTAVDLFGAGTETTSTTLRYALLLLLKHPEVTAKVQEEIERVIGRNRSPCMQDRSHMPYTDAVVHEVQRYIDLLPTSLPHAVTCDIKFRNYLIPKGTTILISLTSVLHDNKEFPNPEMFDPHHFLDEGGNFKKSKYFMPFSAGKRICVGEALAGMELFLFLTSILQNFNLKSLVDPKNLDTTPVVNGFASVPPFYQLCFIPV
Data set [4] in a line: Plasma concentration in Sprague-Dawley rat at 10 mg/kg, po after 90 mins by LC-MS/MS analysis. Type of data set: ADME, organism-based. In a few lines:
(§1)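 Male SD rats (n=5) given a single oral dose of 10 mg/kg in NMP/PEG400/water (10:50:40). Plasma, total brain and CSF compound concentrations measured 90 min after dosing.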

Data set [5] in a line: Unbound fraction in rat brain homogenate at 1 uM by LC-MS/MS based equilibrium dialysis. The format is ADME, tissue-based. In a few lines:
(§2)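 Rat plasma or brain homogenate (1:6 in 0.1 M PBS pH 7.2) spiked to 1.0 µM, in triplicate. Rapid equilibrium dialysis (MWCO 8000) against PBS, shaken at 37 °C for 6 h. Matrix-matched samples quantified by LC-MS/MS. fu = receiver/donor concentration; brain value corrected for homogenate dilution.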
On the technique in general: Equilibrium dialysis compares concentrations on both sides of a semipermeable membrane.

Data set [6] can be described thus: Ratio of free drug level in rat brain homogenate at 1 uM to IC50 for inhibition of GlyT1 in primary rat cortical neurons. The format is tissue-based.
Data set [7] can be described thus: Drug uptake in Sprague-Dawley rat CSF at 10 mg/kg, po after 90 mins by LC-MS/MS analysis. The conditions noted are these: read-out: Drug uptake. The format is ADME, organism-based, Cerebrospinal fluid. In a few lines:
as §1

Data set [8] in a line: Unbound fraction in rat plasma at 1 uM by LC-MS/MS based equilibrium dialysis. The format is ADME, cell-free. Summed up:
as §2

Data set [9] in a line: Free drug level in rat brain homogenate at 1 uM by LC-MS/MS based equilibrium dialysis. Type of data set: ADME, tissue-based.
Data set [10] relates to Rattus norvegicus. Description: In vivo inhibition of GlyT1 in Sprague-Dawley rat assessed as increase in CSF glycine levels at 10 mg/kg, po administered as single dose measured after 90 mins by LC-MS/MS analysis relative to control. The format is functional. Details: scale not given: the % may be the effect or the level left. In a few lines: (§3)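 Male Sprague-Dawley rats (300−400 g, n = 5), fed ad libitum, dosed orally at 10 mg/kg (10 mL/kg) in NMP/PEG400/water (10:50:40), with a vehicle group (n = 5) in each study. CSF (~100 µL) taken under anaesthesia at 90 min. Glycine derivatised with Marfey's reagent, 13C2-15N-glycine internal standard, LC-MS/MS in negative ion mode. Expressed as % of vehicle; 1-way ANOVA.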

Data set [11] can be described thus: Drug uptake in Sprague-Dawley rat brain at 10 mg/kg, po after 90 mins by LC-MS/MS analysis. The format is ADME, organism-based. The following applies: read-out: Drug uptake. Summed up: as §1
Data set [12] has as its system Rattus norvegicus. Description: In vivo inhibition of GlyT1 in Sprague-Dawley rat assessed as CSF glycine levels at 10 mg/kg, po administered as single dose measured after 90 mins by LC-MS/MS analysis relative to control. The format is functional. In a few lines:
as §3

Cytochrome P450 2C19, sequence (P33261 whole entry): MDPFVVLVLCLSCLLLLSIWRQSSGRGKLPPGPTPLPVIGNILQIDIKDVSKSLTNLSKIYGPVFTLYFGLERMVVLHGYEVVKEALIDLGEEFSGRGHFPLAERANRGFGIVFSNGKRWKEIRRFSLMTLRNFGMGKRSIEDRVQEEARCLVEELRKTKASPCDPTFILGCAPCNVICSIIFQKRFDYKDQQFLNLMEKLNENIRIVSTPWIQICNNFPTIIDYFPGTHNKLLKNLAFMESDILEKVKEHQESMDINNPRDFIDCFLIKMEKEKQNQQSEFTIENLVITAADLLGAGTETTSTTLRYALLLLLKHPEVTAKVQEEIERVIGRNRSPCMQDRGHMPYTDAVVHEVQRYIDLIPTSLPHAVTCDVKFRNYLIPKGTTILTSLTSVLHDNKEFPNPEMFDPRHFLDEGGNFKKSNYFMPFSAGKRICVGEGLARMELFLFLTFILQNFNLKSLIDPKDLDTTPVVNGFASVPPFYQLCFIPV

As a reminder, the Papp is a coefficient for how fast a substance crosses the barrier. The Papp B→A is how fast a substance crosses the layer from the basolateral side. As a reminder, the IC50 is the point on the concentration scale where inhibition reaches its midpoint. As for `C[C@H](Oc1ccc(C#N)cc1C(=O)N1Cc2cn(-c3ccccc3F)nc2C1)C(F)(F)F`, the Papp at 1 h, 100 µM in data set [1] is greater than 10 ×10⁻⁶ cm/s. Further, the apparent permeability from basolateral to apical (Papp B→A) at 1 h, 5 µM in data set [2] came to 61.7 ×10⁻⁶ cm/s. In addition, the IC50 at Cytochrome P450 2C19 was greater than 10 µM; in data set [3], 0.108 µM; on Cytochrome P450 2C9 it was greater than 10 µM.
What is called fraction unbound is free concentration divided by total concentration. For `CS(=O)(=O)c1ccc(OCC2CC2)c(C(=O)N2Cc3cn(-c4ccccc4F)nc3C2)c1`, the values for the concentration at […] in data set [4], in data set [7] and in [11] were 2140 nM, 26 nM and 605 nM, respectively. Moreover, the results for the free fraction (fraction unbound) at 1 µM in [5] and in data set [8] were 0.017 and 0.047, respectively. The Ratio in [6] was 0.37. The same compound returned a Papp at 1 h, 100 µM in data set [1] of 77.9 ×10⁻⁶ cm/s. In data set [2], the apparent permeability from basolateral to apical (Papp B→A) at 1 h, 5 µM turned out to be 58.9 ×10⁻⁶ cm/s. The results for the IC50 (at Cytochrome P450 2C19; in data set [3]; on Cytochrome P450 2C9) were greater than 10 µM, 0.028 µM and greater than 10 µM, respectively. For the same compound, the “Drug uptake(free)” value in data set [9] is listed as 10.3 nM. The figures for the Activity with Rattus norvegicus [10] and in the data set with Rattus norvegicus [12] were 110% and 7.6 µM, respectively.
